The full list was thinned out, with hits kept by preference.
Fibroblast inh: antiproliferative effect on LL 47 fibroblasts – human, LL 47 cells, CellTiter-Glo luminescence, primary screen. LL 47 human lung fibroblast viability, ATP luminescence; hits give low values. viability, % at 10 µM. hit rate 1.1% among 85,000. AID 719, 2007;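 active = viability at or below 50% in the single dose screen; inactive = viability above 50%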;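 note: compound exposure lasted 72 h before the ATP readout; 100% = median luminescence of untreated cell-only wells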
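Signal: luminescent ATP detection, CellTiter-Glo; assay system: LL 47 human lung fibroblasts; input: 1,150 cells/well; incubation: overnight cell rest, 72 h compound treatment at 37 °C; measure: % viability versus median cells-only luminescence; medium: IMEM growth medium with 15% fetal bovine serum; dosing: compound addition at 0.1% DMSO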
PTEN del growth: growth suppression of PTEN-null HCT116, primary screen, cell-based, CellTiter-Glo; HCT116 PTEN-null viability, 60 h; hits give low values; viability, % at 10 µM; hit rate 1.2% among 140,000; AID 827, 2007;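 active = viability at or below a set limit, 4 SD under the median of all tested compounds, cut at about 3.7% in these data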;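 note: PTEN knockout HCT116 line with beta catenin targeted HCT116 as companion control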
H69AR inhibit: proliferation blockers of H69AR lung cancer cells, primary screen, cell-based, human, 86K library; H69AR lung tumor viability, ATP luminescence, 72 h; hits give low values; viability, % at 10 µM; hit rate 6% among 85,000;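 active = viability at or below 40%; inactive = viability above 40%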;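 note: multidrug resistant small cell line overexpressing MRP-1 efflux transporter; 100% = mean luminescence of untreated control wells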
HUVEC inhibit: inhibitors of HUVEC proliferation, primary screen, cell-based, 384-well; CellTiter-Glo luminescence, 72 h; hits give low values; hit rate 1.1% among 86,000; viability, % at 10 µM (by protocol);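 active = viability at or below 30%; inactive = viability above 30%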;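 note: 100% = median luminescence of DMSO-only cell control wells on each plate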
bCat KO growth: primary screen for growth suppressors in beta-catenin knockout HCT116 cells (colon tumor, human) | HCT116 beta-catenin knockout viability, CellTiter-Glo, 60 h; hits give low values | viability, % at 10 µM | hit rate 1.5% among 140,000 | AID 818, 2007;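 active = viability at or under a set limit, the compound median less 4 SD, cut at about 6% in these data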;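 note: 0% = Hyamine 1622 control at 20 µM and 100% = untreated cell control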
An asterisk follows results filed as active; . = no result given.

SMILES | Fibroblast inh | PTEN del growth | H69AR inhibit | HUVEC inhibit | bCat KO growth
O=C(Nc1nc(-c2ccccc2)c(-c2ccccc2)s1)c1ccc(S(=O)(=O)N(CCCl)CCCl)cc1 | . | 68 | . | . | 79
CCN(CC)c1ccc(N=Cc2c(O)n(Cc3ccccc3)c(=O)[nH]c2=O)cc1 | 74 | 97 | 17* | 70 | 86
Cc1ccc(C)c(CN2CCC(n3nnc4cc(F)ccc43)CC2)c1 | . | 80 | . | . | 81
COc1cc(/C=C/[N+](=O)[O-])ccc1O | . | 3.3* | . | . | 4.0*
O=C(c1ccc2c(=O)n(Cc3ccc4c(c3)OCO4)c(=S)[nH]c2c1)N1CCC2(CC1)OCCO2 | 100 | 86 | 32* | 101 | 90
CC(C)CCOC(=O)c1c(N)n(CC2CCCO2)c2nc3ccccc3nc12 (stereo not drawn) | 99 | 44 | 52 | 66 | 42
C[C@@H]1O[C@@H](O[C@H]2C[C@@H](O)[C@]3(CO)[C@H]4[C@H](O)C[C@]5(C)[C@@H](C6COC(=O)C6)CC[C@]5(O)[C@@H]4CC[C@]3(O)C2)[C@H](O)[C@H](O)[C@H]1O (stereo partly drawn) | . | 5 | . | . | 4.6*
CCCCn1c(O)c(C(CC)=Nc2ccc(OC)cc2OC)c(=O)[nH]c1=O | 94 | 86 | 34* | 78 | 87
CN1CCc2nc3ccc(F)cc3c(C(N)=O)c2C1 | . | 116 | . | . | 96
COc1cccc(-n2c(CN3CCN(C)CC3)nc3ccc([N+](=O)[O-])cc3c2=O)c1 | . | 68 | . | . | 71
CCCCn1c(O)c(C(C)=NCCc2ccccc2)c(=O)[nH]c1=O | 100 | 98 | 86 | 100 | 93
Cc1ccccc1OCCN=Cc1c(O)n(C)c(=O)n(C)c1=O | 108 | 76 | 92 | 94 | 68
CC(C)Oc1ccc(CCN)cc1Cl | . | 88 | . | . | 85
CC12CN3CCN(C1)CC(C)(C3)C2=NO | 103 | 89 | 98 | 105 | 85
CCCCCCCSc1cc(OC)c(CCNC)cc1OC | . | 1.6* | . | . | 1.5*
Cc1cccn2c(=O)c3cc(C(=O)N4CCC5(CC4)OCCO5)n(C)c3nc12 | 57 | 13 | 20* | 56 | 14
CC(C)CCn1c(N)c(C(=O)OCC2CCCO2)c2nc3ccccc3nc21 (stereo not drawn) | 91 | 30 | 20* | 60 | 34
CCOC(=O)c1cc(CC)sc1/N=C/c1c(O)[nH]c(=S)[nH]c1=O | . | 100 | . | . | 93
O=C(Nc1ccc(Cl)cc1C(=O)c1ccccc1Cl)c1ccco1 | . | 96 | . | . | 82
Cc1[nH]c2c(Cl)cccc2c1CCN | 96 | . | 22* | 93 | .
CCC(C)n1c(O)c(C(c2ccccn2)c2c(O)n(C(C)CC)c(=S)[nH]c2=O)c(=O)[nH]c1=S (stereo not drawn) | . | 106 | . | . | 94
CCCCCn1c(N)c(C(=O)NCc2cccs2)c2nc3ccccc3nc21 | 86 | 20 | 32* | 82 | 27
CN1CCC(O)(c2ccccc2)C(C(=O)c2ccccc2)C1 (stereo not drawn) | 85 | 23 | 83 | 90 | 5.3*
CCN(CC)c1ccc(N=Cc2c(O)n(-c3ccccc3C)c(=O)[nH]c2=O)cc1 | 93 | 66 | 55 | 83 | 64
C=CCn1c(=O)c(C=Nc2c(OC)cccc2[N+](=O)[O-])c(O)n(CCCC)c1=O | . | 95 | . | . | 92
SMILES | Fibroblast inh | PTEN del growth | H69AR inhibit | HUVEC inhibit | bCat KO growth
CC(=Nc1ccc2c(c1)CCC2)c1c(O)n(C2CCCCC2)c(=O)[nH]c1=O | 37* | 95 | 40 | 42 | 54
C=CCn1c(O)c(N=Nc2c(C)n(C)n(-c3ccccc3)c2=O)c(=O)[nH]c1=S | . | 18 | . | . | 21
COc1ccc(CCn2c(O)c(C=NCCCN(C)C)c(=O)[nH]c2=O)cc1OC | 103 | 106 | 78 | 92 | 95
O=c1[nH]c(=O)n(Cc2ccco2)c(O)c1/C=N/N1CCCCC1 | . | 101 | . | . | 97
CCCOC(=O)c1c(N)n(Cc2cccs2)c2nc3ccccc3nc12 | 96 | 83 | 41 | 75 | 75
CCOc1ccc(-n2c(O)c(C=Nc3ccc(N(CC)CC)cc3)c(=O)[nH]c2=O)cc1 | 103 | 73 | 54 | 90 | 71
CCCCn1c(O)c(C(CC)=NC(C)c2ccccc2)c(=O)[nH]c1=O (stereo not drawn) | 99 | 45 | 17* | 75 | 46
S=C1NCCN1 | 99 | 101 | 93 | 98 | 94
CC(C)OC(=O)c1c(N)n(CC2CCCO2)c2nc3ccccc3nc12 (stereo not drawn) | . | 89 | 34* | 87 | 93
Brc1ccc2c(c1)C(OC1CN3CCC1CC3)c1ccccc1CS2 (stereo not drawn) | . | 2.9* | . | . | 6.0*
COc1cc(/C=C2/C(=O)NC(=O)N(c3ccccc3)C2=O)ccc1O | . | 94 | . | . | 93
CN(C)C=C1C(=O)N(C2CCCCC2)C(=O)N(C2CCCCC2)C1=O | 95 | 91 | 31* | 67 | 88
O=c1c2ccccc2nc(-c2ccc(-c3ccccc3)cc2)n1-c1ccncc1 | . | 59 | . | . | 58
C=CCn1c(O)c(C(C)=Nc2ccc(N(CC)CC)cc2)c(=O)[nH]c1=O | 66 | 28 | 20* | 70 | 36
CC(=O)OC(C)(C)/C=C/C(=O)[C@](C)(O)[C@H]1[C@H](O)C[C@@]2(C)[C@@H]3CC=C4[C@H](C[C@H](O)C(=O)C4(C)C)[C@]3(C)C(=O)C[C@]12C | . | 1.9* | . | . | 2.4*
CC(C)OP(=O)(OC(C)C)C(O)c1ccccc1F (stereo not drawn) | . | 88 | . | . | 97
CCOc1ccccc1-n1c(O)c(C=Nc2ccc(N(CC)CC)cc2)c(=O)[nH]c1=O | 71 | 53 | 19* | 65 | 44
COc1cc2c(cc1OC)C(C(=O)NCCC(C)C)C1CCCCN1C2=O (stereo not drawn) | . | 91 | . | . | 86
CCCC1(CCC)C(=O)NC(=NCc2ccccc2)NC1=O | 53 | 46 | 29* | 51 | 25
CCCCCCOc1ccc(CN2CCN(CC)CC2)cc1 | 95 | 65 | 75 | 84 | 62
Cc1nn(C2CCOC(C)(C)C2)c2c1C(c1ccc(OC(C)C)cc1)SCC(=O)N2 (stereo not drawn) | 103 | 66 | 87 | 100 | 68
CCCCn1c(O)c(C(C)=NC(C)c2ccccc2)c(=O)[nH]c1=O (stereo not drawn) | 108 | 97 | 28* | 85 | 98
COc1ccccc1-n1c(-c2ccoc2)nc2ccccc2c1=O | . | 82 | . | . | 90
O=C(NCc1ccc(C(=O)N2CCC3(CC2)OCCO3)cc1)c1ccc2c(c1)OCO2 | 99 | . | 90 | 98 | 91
CCc1cccc(C)c1NC(=S)N1CC2CC(C1)c1cccc(=O)n1C2 (stereo not drawn) | . | 92 | . | . | 88
Nc1c(C(=O)NCCCc2ccccc2)c2nc3ccccc3nc2n1Cc1cccs1 | 88 | 1.9* | 61 | 53 | 2.9*
CCCCn1c(N)c(C(=O)NCc2cccs2)c2nc3ccccc3nc21 | 71 | 16 | 35* | 71 | 18

Screening data: PubChem, SRMLSC
